Experimental data reported in ChEMBL document CHEMBL4480410, “Targeting the MKK7-JNK (Mitogen-Activated Protein Kinase Kinase 7-c-Jun N-Terminal Kinase) Pathway with Covalent Inhibitors” (J Med Chem, 2019).
In brackets after ≈: the same amount, converted by molar mass. Activity calls are given as the source filed them. The rule behind the calls is not given here.

Assays:
[1] = molecular target: T1, Cytoplasmic tyrosine-protein kinase BMX (Homo sapiens) (UniProt P51813); experiment: Inhibition of BMX (unknown origin) at 1 uM by proQinase-based assay relative to control
T1 sequence (whole entry): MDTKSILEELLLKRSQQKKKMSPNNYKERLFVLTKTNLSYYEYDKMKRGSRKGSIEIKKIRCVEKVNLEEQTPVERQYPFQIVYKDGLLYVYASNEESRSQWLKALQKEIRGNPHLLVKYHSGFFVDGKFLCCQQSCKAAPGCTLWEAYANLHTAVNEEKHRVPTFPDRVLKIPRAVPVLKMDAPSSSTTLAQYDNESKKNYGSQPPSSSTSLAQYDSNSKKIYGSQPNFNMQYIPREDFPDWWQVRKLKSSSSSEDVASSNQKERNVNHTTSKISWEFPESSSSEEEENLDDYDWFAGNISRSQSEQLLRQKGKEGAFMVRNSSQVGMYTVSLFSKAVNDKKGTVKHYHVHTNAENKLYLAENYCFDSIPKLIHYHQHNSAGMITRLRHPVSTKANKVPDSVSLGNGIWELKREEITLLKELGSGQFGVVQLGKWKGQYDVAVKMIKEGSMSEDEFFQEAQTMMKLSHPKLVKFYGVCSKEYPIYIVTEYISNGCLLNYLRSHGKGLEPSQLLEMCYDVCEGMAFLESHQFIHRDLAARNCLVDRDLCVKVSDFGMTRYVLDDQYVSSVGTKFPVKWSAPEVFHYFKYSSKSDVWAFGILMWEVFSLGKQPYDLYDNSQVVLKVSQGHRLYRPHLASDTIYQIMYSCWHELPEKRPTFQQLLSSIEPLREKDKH

[2] = molecular target: T2, Dual specificity mitogen-activated protein kinase kinase 7 (Homo sapiens) (UniProt O14733); experiment: Covalent binding affinity to MKK7 (unknown origin) assessed as formation of covalent bond with Cys218 residues by MS/MS analysis
T2 sequence (whole entry): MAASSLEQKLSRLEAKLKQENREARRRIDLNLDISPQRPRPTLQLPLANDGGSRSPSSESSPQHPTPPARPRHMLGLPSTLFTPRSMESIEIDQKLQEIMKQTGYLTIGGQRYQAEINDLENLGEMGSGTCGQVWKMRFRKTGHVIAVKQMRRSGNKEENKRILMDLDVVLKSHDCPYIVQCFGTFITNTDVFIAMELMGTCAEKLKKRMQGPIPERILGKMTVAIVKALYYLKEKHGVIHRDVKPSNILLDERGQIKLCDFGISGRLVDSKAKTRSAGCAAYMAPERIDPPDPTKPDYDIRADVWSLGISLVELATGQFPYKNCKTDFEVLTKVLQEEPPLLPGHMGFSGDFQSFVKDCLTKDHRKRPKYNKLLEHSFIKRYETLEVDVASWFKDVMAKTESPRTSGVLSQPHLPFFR
Outline: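 Protein at 1 mg/mL incubated with 2-fold molar excess of compound, 30 min on ice, then denatured and run on 15% SDS gel. Band excised, reduced with 50 mM DTT (1 h, 37 °C), alkylated with 55 mM iodoacetamide (1 h, 20 °C), digested with 0.1 mg/mL trypsin 20 h at 30 °C, acidified with TFA. Analysed by ion-trap MS/MS.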

in vitro [3] = settings: human, liver microsomes
[4] = molecular target: T3, Tyrosine-protein kinase JAK3 (Homo sapiens) (UniProt P52333); experiment: Inhibition of JAK3 (unknown origin) at 1 uM by proQinase-based assay relative to control
T3 sequence (whole entry): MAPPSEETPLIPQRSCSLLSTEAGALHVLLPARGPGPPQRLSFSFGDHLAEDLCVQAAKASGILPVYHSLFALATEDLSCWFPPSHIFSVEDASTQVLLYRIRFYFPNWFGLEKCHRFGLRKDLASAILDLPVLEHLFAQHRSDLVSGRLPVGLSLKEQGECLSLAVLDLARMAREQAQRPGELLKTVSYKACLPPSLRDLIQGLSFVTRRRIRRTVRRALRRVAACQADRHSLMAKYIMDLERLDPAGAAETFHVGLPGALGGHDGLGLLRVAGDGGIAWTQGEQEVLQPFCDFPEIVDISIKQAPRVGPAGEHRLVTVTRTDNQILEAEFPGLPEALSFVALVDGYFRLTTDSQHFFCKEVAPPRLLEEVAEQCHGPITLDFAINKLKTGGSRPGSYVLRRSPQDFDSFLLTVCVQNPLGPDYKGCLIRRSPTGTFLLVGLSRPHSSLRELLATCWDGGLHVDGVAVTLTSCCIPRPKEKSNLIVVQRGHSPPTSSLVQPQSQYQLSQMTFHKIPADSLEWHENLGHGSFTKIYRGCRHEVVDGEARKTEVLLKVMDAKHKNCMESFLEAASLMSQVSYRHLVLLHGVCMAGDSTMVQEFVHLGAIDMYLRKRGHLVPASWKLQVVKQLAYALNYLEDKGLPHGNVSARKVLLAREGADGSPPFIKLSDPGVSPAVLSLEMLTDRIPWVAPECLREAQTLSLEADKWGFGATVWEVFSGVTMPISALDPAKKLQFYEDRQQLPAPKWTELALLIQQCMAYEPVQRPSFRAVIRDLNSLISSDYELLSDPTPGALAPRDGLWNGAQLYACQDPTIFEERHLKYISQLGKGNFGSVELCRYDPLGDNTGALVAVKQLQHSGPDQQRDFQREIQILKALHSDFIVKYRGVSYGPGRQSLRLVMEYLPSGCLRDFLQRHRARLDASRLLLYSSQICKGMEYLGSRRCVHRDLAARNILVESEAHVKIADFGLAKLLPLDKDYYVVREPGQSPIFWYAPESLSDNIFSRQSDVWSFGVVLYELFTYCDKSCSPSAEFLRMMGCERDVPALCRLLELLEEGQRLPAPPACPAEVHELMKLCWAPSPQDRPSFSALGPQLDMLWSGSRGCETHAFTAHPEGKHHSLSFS

[5] = molecular target: Ribosomal protein S6 kinase (Homo sapiens) (UniProt P51812+Q9UBS0+O75676+Q15349+O75582+P23443+Q9UK32+Q15418); experiment: Inhibition of SK6 (unknown origin) at 1 uM by proQinase-based assay relative to control; assay type: protein assay
[6] = Apparent permeability across apical to basolateral side in human Caco2 cells at 5 uM after 2 hrs by transwell membrane based assay; assay type: ADME, cell-based; settings: Caco-2
Outline: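 10 mM DMSO stock diluted to 5 µM final in HBSS pH 7.4; 2 h at 37 °C, 5% CO2 on Caco-2 monolayers grown 21 days on transwell membranes.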

[7] = Kinetic solubility of the compound in Hepes buffer at pH 7.4 after 90 mins; assay type: physicochemical; settings: read-out: Kinetic_solubility
Outline: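 Compound diluted from 10 mM DMSO stock to 500 µM final in 50 mM Hepes, pH 7.4, shaken 90 min at room temperature. Filtered through 0.2 µm PVDF, then OD scanned 250–500 nm in 10 nm steps. Solubility taken from AUC, normalized to a dilution in acetonitrile.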

[8] = molecular target: Tyrosine-protein kinase Blk (Homo sapiens) (UniProt P51451); experiment: Inhibition of BLK (unknown origin) at 1 uM by proQinase-based assay relative to control
Tyrosine-protein kinase Blk (Homo sapiens), sequence (P51451 2-505 limits assumed): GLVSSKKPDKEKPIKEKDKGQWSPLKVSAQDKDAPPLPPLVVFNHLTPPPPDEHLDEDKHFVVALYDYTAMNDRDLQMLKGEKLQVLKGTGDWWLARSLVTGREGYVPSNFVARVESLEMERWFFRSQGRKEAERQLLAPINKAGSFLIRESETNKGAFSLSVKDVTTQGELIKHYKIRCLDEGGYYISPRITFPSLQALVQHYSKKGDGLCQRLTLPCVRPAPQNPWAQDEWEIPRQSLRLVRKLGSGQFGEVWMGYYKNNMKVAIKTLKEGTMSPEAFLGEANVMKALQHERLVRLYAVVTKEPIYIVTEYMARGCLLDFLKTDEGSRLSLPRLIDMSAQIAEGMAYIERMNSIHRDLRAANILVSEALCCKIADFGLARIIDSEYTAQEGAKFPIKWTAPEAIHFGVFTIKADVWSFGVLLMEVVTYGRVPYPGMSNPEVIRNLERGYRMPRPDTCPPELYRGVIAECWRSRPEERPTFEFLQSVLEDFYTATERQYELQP

in vitro [9] = settings: mouse, liver microsomes

inhibition [1]: > 50% | Activity [2]: Active | microsomal CLint at 1 h, 3 µM (in vitro [3]): 154 µL/min/mg | inhibition [4]: > 50% | inhibition [5]: > 50% | Papp A→B at 2 h, 5 µM [6]: 20 ×10⁻⁶ cm/s | solubility kinetic at 1.5 h [7]: 8 µM (≈ 3.66 µg/mL) | inhibition [8]: > 50% | microsomal CLint at 1 h, 3 µM (in vitro [9]): 124 µL/min/mg
Compound: C=CC(=O)N1CCC[C@@H](n2nc(-c3cn(-c4ccc(C(C)=O)cc4)nn3)c3c(N)ncnc32)C1
